Screening results as filed in PubChem BioAssay.
ATG4B inhibitor: inhibitors of human ATG4B cysteine protease; Q9Y4P1; ATG4B cleavage of LC3-PLA2, NBD-HPC fluorescence, 1 h; inhibition, % at 8.33 µM; 340,000 tested, 0.51% active; in the data active means inhibition above about 40%
CSN inh: inhibitors of human CSN-mediated cullin deneddylation | inhibition, % at 12.5 µM | Purified CSN, SCF-Nedd8-OG deneddylation, fluorescence polarization | AID 651999 | 360,000 tested, 0.38% active | Q92905;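 active means pattern-corrected inhibition above about 35%, with an unprinted fluorescence ratio check between 0.5 and 1.5, limit read from the data, passing the limit was not always enough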;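 further: 0% = enzyme with substrate and 100% = substrate without enzyme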
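Test system: Human Csn5 produced in HEK293T cells | Compound: 12.5 µM single point | Times: 90 min, room temperature | Signal: Fluorescence polarization readout | Read-out basis: % inhibition of substrate cleavage by Csn5 | Controls: no-enzyme wells high, enzyme-with-substrate wells low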
Rpn11 inh: inhibitors of human proteasome Rpn11; human 26S proteasome, Ub4-pepOG fluorescence polarization; 20S core pre-blocked with epoxomicin; 360,000 tested, 0.59% active; inhibition, % at 20 µM; AID 588493;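 active means inhibition at 20 µM, scaled to each plate's controls, above about 33%, limit read from the data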
SENP1 inh: SENP1 (human) catalytic domain inhibition. recombinant SENP1 catalytic domain, CyPet-SUMO1-YPet FRET cleavage. inhibition, % at 10 µM. Q9P0U3. 360,000 tested, 0.21% active. AID 624204;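 active means inhibition at least 30% at 10 µM, raw YFP signal under a set limit, fluorescence ratio 0.5 to 1.5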;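 further: 0% = enzyme with DMSO and 100% = no enzyme wells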
Target sequence (Q9P0U3 419-644 limits assumed): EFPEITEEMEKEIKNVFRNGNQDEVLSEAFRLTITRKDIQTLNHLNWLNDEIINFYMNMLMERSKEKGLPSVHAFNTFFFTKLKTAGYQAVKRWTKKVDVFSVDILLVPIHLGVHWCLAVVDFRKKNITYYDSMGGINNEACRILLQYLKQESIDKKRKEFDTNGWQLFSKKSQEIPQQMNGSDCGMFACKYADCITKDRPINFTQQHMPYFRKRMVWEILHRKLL
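Assay system: hSENP1 catalytic domain, recombinant. Amount: SENP1 enzyme, 20 pM final. Schedule: 50 min reaction, RT, dark. Technique: FRET, CFP and YFP emission. Control set: no-enzyme wells low, DMSO-plus-enzyme wells high control.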
HNF4A DNA FP: change in binding of human HNF4 alpha to DNA; 360,000 tested, 0.3% active; AID 1224865; P41235; HNF4a-FITC DNA binding, fluorescence polarization, 1 h; activity change, % at 10 µM; in the data active means activity change above about 30%, passing the limit was not always enough
TPT1 inhibitor: C. albicans TPT1 enzyme inhibition | recombinant caTPT1, FP RNA substrate dephosphorylation | inhibition, % at 5 µM | 300,000 tested, 0.81% active;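 active means inhibition above the mean of all tested compounds plus 3 SD, set per screening campaign, cut at about 24% in these data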;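 further: plate controls were DMSO alone for no effect and ferristatin control at 100 nM for full effect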
ATG4B conf: confirmation of human ATG4B inhibitors. inhibition, % at 8.33 µM. shares compounds with ATG4B inhibitor. ATG4B protease fluorescent substrate cleavage assay. 320 tested, 92% active; in the data active means inhibition above about 39%
PLA2 ctr: counter-screen for ATG4B inhibitors: human phospholipase A2 | shares compounds with ATG4B inhibitor | purified PLA2, NBD-C6-HPC fluorescence, 45 min | 1,600 tested, 66% active | inhibition, % at 8.33 µM; in the data active means inhibition above about 50%
Target sequence (P04054 whole entry, looked up): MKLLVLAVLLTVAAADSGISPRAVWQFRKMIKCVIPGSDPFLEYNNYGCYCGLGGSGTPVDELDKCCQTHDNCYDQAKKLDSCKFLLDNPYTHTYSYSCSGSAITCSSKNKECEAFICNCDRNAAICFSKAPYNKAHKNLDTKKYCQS
The depositor's hits bear a star; / = no result given. Compounds with a hit are over-represented: about 2% of the library has one in this group of screens.

SMILES	ATG4B inhibitor	CSN inh	Rpn11 inh	SENP1 inh	HNF4A DNA FP	TPT1 inhibitor	PLA2 ctr	others
CCN(CC)c1ncnc2c1ncn2[C@H]1CN(Cc2ccc(Cl)cc2)C[C@@H](CO)O1	/	1	-6	4	0	/	/
COc1cccc(/C=N/NC(=O)c2[nH]c(C)c(C(=O)N/N=C/c3cccc(OC)c3O)c2C)c1O	62*	5	39	21	2	2	24	ATG4B conf=33
Cc1sc2nc(C(C)C)nc(SCC(=O)N3c4ccccc4CC3C)c2c1C (stereo not given)	75*	-1	-3	1	1	3	77*
COc1ccc(CCNC(=O)CSc2ccc(-c3ccccc3)nn2)cc1OC	3	3	-4	0	-2	4	/
Cc1cc(S(=O)(=O)N2CCN(c3c(C)cccc3C)CC2)ccc1F	49*	1	0	-2	1	-4	52*
CC(C)c1ccc(Nc2nc(NCc3ccco3)nc(N3CCOCC3)n2)cc1	41*	-4	-1	0	-3	1	57*
O=C(NC1CCc2ccccc21)C1CCN(S(=O)(=O)c2ccc(Cl)cc2)CC1 (stereo not given)	46*	0	2	0	0	-4	40
CC(C)Cn1c(N)c(C(=O)COC(=O)c2cc(C3CC3)nc3ccccc23)c(=O)n(C)c1=O	1	/	/	/	/	-5	/
Fc1ccc(NC(=S)Nc2ccc(F)c(Cl)c2)cc1Cl	72*	-3	7	1	2	-4	76*
Fc1cccc(NC(=S)NCc2ccccc2Cl)c1	40*	3	5	2	1	0	49
CCc1ccccc1NC(=O)c1cccc(NC(=O)/C=C/c2ccco2)c1	30	12	-1	-3	-1	1	/
O=[N+]([O-])c1ccc(NC(=S)NCc2ccc(F)cc2)cc1	57*	-1	3	3	-1	-3	68*
Cc1cccc(NC(=S)NNC(=O)c2csc3c2CCCC3)c1	43*	-4	2	3	0	1	43	ATG4B conf=71*
COC(=O)c1ccc(CSc2nnc(-c3c[nH]c4ccccc34)n2-c2ccccc2)cc1	46*	4	1	2	-3	-4	67*
Cc1cccc(N2C(=O)CN(Cc3sccc3C)C2=S)c1	88*	1	-4	1	0	-3	92*
Cc1cc(-c2nnc(SCC(=O)Nc3ccccc3C)n2N)n[nH]1	5	-3	-4	-1	2	-1	/
S=C(NCCC(c1ccccc1)c1ccccc1)Nc1cccc(Cl)c1	46*	0	3	-1	-4	-4	70*
O=[N+]([O-])c1cccc(S(=O)(=O)/N=C(/Nc2ccccc2)c2ccccc2)c1	-8	-2	-4	2	3	/	/
CCOC(=O)C1(C)CCN1C(=O)COc1ccc(C(C)(C)C)cc1 (stereo not given)	/	-3	0	1	4	/	/
COc1ccc(CC(=O)Nc2ccc(S(=O)(=O)N3CCC(C)CC3)cc2)c(OC)c1	-28	-4	5	-1	2	/	/
CCN1CCSc2ccc(C(=O)NCc3ccccc3C)cc21	44*	1	1	-7	-2	0	59*
CC(C)OC(=O)N(C)C[C@@H]1OCc2cnnn2CCCC(=O)N([C@H](C)CO)C[C@H]1C	/	-2	-7	-1	-2	/	/
Nc1cc(S(=O)(=O)C(F)(F)F)ccc1C(=O)O	8	4	-2	1	-1	-2	/
Cc1ccc(-c2ccc(/C=N/NC(=O)Cc3nnc(N)s3)o2)cc1Cl	68*	4	27	-25	10	1	77*
